Measured values as given in ChEMBL document CHEMBL3399927, “Identification of novel inhibitors of Aurora A with a 3-(pyrrolopyridin-2-yl)indazole scaffold” (Bioorg Med Chem, 2015).

Legend:
A549 = experiment: Antiproliferative activity against human A549 cells after 72 hrs by MTT assay; assay type: functional, cell-based; conditions: A549, 72 h
[1] = Antiproliferative activity against human SMMC7721 cells after 72 hrs by MTT assay; assay type: functional, cell-based; conditions: SMMC-7721, 72 h
Outline: (§1)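 Cells grown in RPMI-1640 with heat-inactivated 10% FBS, penicillin 100 units/mL and streptomycin 100 μg/mL, at 37 °C under 20% O2, 5% CO2. Compounds dissolved in DMSO at 10.0 mg/mL (stock), then diluted. Cells were plated for 24 h, exposed to a range of concentrations for 72 h, and viability was read by MTT. IC50 is 50% absorbance inhibition versus control cells; means of three experiments.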

Aurora kinase A = molecular target: T1, Aurora kinase A (Homo sapiens, UniProt O14965); experiment: Inhibition of human full length Aurora A by Z'-LYTE assay
T1 sequence (O14965 whole entry): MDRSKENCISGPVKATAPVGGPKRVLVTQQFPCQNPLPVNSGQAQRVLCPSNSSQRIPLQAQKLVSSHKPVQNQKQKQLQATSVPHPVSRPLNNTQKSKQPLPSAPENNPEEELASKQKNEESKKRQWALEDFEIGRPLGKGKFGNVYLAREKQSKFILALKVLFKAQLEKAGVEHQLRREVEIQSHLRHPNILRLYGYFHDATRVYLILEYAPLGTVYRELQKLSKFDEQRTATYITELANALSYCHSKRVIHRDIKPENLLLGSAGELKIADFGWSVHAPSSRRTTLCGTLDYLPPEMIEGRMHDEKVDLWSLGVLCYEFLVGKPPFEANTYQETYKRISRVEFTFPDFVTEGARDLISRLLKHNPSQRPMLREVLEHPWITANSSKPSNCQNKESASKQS

[2] = Apparent permeability across apical to basolateral side in MDCK cells by HPLC; assay type: ADME, cell-based, Canis lupus familiaris; conditions: dog
[3] = molecular target: T2, Inhibitor of nuclear factor kappa-B kinase subunit beta (Homo sapiens) (UniProt O14920); experiment: Inhibition of IKKbeta (unknown origin) at 1 ug/ml relative to control
T2 sequence (whole entry): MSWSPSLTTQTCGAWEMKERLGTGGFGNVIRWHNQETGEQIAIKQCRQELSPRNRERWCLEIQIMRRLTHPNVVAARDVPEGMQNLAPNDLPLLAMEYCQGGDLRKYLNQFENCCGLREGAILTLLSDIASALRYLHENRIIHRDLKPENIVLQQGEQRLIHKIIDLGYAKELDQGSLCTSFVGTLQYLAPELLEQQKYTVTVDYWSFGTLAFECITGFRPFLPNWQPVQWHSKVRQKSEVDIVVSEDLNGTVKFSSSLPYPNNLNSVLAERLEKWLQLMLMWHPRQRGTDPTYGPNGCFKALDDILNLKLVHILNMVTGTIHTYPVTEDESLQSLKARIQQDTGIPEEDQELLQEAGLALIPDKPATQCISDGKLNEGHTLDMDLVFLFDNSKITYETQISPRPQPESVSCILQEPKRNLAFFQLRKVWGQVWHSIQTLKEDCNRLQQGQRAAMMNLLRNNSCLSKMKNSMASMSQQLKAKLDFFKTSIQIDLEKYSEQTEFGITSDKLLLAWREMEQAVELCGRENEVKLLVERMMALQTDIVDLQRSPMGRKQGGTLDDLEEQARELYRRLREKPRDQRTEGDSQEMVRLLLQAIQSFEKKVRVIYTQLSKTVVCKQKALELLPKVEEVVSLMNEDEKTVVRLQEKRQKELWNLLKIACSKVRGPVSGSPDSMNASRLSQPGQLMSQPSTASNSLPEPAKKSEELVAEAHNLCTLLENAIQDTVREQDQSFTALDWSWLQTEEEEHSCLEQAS

[4] = molecular target: Serine/threonine-protein kinase B-raf (Homo sapiens) (UniProt P15056); experiment: Inhibition of BRAF (unknown origin) at 1 ug/ml relative to control
[5] = Antiproliferative activity against human HCT116 cells after 72 hrs by MTT assay; assay type: functional, cell-based; conditions: HCT-116, 72 h; outline: as §1
[6] = molecular target: T3, Serine/threonine-protein kinase Chk1 (Homo sapiens) (UniProt O14757); experiment: Inhibition of CHK1 (unknown origin) at 1 ug/ml relative to control
T3 sequence (whole entry): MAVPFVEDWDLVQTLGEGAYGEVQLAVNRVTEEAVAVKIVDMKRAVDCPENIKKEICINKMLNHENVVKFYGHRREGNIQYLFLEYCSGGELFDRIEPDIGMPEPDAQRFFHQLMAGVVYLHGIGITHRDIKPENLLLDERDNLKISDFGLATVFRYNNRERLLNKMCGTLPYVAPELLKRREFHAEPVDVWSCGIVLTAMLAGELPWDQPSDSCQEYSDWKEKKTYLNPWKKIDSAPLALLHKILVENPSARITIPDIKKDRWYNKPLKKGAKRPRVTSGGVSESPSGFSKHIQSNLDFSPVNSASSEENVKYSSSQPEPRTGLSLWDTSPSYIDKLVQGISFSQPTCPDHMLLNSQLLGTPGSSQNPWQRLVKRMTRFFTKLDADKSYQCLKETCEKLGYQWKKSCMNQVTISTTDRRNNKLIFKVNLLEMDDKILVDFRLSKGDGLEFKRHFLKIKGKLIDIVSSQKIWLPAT
Outline: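 Fixed-concentration screen at 1 µg/mL using the luminescent ADP-Glo assay.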

[7] = molecular target: Dual specificity mitogen-activated protein kinase kinase 1 (Homo sapiens) (UniProt Q02750); experiment: Inhibition of MEK1 (unknown origin) at 1 ug/ml relative to control
KB = experiment: Antiproliferative activity against human KB cells after 72 hrs by MTT assay; assay type: functional, cell-based; outline: as §1
[8] = molecular target: T4, Aurora kinase A (Homo sapiens) (UniProt O14965); experiment: Inhibition of human full length Aurora A at 1 ug/ml by Z'-LYTE assay
T4 sequence (whole entry): T1 sequence (O14965 whole entry)

[9] = Antiproliferative activity against human HL60 cells after 72 hrs by MTT assay; assay type: functional, cell-based; conditions: HL-60, 72 h; outline: as §1
[10] = molecular target: Protein kinase C (PKC) (Homo sapiens) (UniProt O94806+P41743+P17252+P05129+Q05655+P05771+Q05513+Q02156+P24723+Q15139+Q04759); experiment: Inhibition of PKC (unknown origin) at 1 ug/ml relative to control
Outline: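 Fixed-concentration screen at 1 µg/mL with a Z'-LYTE kinase assay kit.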

[11] = molecular target: Cyclin-dependent kinase 2 (Homo sapiens) (UniProt P24941); experiment: Inhibition of CDK2 (unknown origin) at 1 ug/ml relative to control
[12] = molecular target: Glycogen synthase kinase-3 beta (Homo sapiens) (UniProt P49841); experiment: Inhibition of GSK3beta (unknown origin) at 1 ug/ml relative to control
Glycogen synthase kinase-3 beta (Homo sapiens), sequence (P49841 whole entry, looked up): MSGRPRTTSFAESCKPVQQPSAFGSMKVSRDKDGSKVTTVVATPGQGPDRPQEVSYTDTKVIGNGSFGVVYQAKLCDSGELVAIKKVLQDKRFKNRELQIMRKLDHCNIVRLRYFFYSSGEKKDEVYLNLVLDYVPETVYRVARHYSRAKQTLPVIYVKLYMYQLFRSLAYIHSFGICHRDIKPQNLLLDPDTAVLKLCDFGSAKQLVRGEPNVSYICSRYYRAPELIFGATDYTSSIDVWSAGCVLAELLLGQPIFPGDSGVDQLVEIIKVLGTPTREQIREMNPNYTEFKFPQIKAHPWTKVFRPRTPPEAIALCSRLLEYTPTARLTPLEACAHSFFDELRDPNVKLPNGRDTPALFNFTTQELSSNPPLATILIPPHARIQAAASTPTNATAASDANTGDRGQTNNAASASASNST

Serine/threonine-protein kinase B-raf (Homo sapiens), sequence (P15056 whole entry): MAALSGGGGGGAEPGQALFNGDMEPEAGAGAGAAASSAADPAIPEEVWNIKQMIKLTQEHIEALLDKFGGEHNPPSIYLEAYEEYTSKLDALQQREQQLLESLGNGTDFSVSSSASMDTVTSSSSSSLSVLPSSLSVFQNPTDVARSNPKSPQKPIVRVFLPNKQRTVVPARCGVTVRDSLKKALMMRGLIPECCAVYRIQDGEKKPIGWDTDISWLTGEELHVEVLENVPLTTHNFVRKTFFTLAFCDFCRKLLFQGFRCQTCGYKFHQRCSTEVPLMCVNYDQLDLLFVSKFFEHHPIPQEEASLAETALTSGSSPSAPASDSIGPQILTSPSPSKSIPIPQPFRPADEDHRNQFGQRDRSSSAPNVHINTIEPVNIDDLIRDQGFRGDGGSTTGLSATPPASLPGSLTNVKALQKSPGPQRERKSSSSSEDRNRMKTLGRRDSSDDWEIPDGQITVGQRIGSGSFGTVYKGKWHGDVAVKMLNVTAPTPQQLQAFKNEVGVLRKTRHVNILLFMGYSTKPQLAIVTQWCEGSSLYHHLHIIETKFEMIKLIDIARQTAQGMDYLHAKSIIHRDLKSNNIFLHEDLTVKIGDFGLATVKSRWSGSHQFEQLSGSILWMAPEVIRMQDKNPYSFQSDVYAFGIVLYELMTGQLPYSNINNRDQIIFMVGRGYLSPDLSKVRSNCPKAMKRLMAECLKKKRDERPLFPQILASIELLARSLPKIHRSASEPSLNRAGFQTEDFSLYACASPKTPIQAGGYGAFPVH
Dual specificity mitogen-activated protein kinase kinase 1 (Homo sapiens), sequence (Q02750 whole entry): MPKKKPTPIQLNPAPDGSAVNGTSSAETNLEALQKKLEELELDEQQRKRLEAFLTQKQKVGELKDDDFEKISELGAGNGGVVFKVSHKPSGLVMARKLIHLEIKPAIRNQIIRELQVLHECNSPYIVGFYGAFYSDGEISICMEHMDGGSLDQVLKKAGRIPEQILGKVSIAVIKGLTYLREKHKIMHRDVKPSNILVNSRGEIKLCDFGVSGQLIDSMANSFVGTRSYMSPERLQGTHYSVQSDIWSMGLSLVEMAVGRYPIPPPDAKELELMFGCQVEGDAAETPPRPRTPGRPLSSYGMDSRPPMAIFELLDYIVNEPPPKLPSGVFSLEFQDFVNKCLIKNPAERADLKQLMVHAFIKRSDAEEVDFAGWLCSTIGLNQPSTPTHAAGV

Structure (SMILES)	IC50 (A549)	IC50 [1]	IC50 (Aurora kinase A)	Papp A→B [2]	inhibition [3]	inhibition [4]	IC50 [5]	inhibition [6]	inhibition [7]	IC50 (KB)	inhibition [8]	IC50 [9]	inhibition [10]	inhibition [11]	inhibition [12]
CN(C(=O)c1ccc(Cl)cc1)c1ccc2[nH]c(-c3n[nH]c4ccccc34)cc2n1	2.22 µM	2.42 µM	0.046 µM	3.95 ×10⁻⁶ cm/s	0.94%	14.4%	3 µM	1%	1.98%	0.63 µM	95%	0.45 µM	10.6%	35.5%	27.8%
CN(c1ccc2[nH]c(-c3n[nH]c4ccccc34)cc2n1)S(=O)(=O)c1ccccc1	14 µM	12 µM					6.74 µM			2.4 µM		3.7 µM			
CN(C(=O)c1ccccc1)c1ccc2[nH]c(-c3n[nH]c4cc(C#N)ccc34)cc2n1	32.8 µM	> 50 µM					24 µM			20.9 µM		6.43 µM			
COc1ccc(NC(=O)N(C)c2ccc3[nH]c(-c4n[nH]c5ccccc45)cc3n2)cc1							0.063 µM					0.0079 µM			
COc1ccc(S(=O)(=O)N(C)c2ccc3[nH]c(-c4n[nH]c5ccccc45)cc3n2)c(OC)c1	25.9 µM	10.8 µM					21.8 µM			10.2 µM		5.18 µM			
Cc1ccc(S(=O)(=O)N(C)c2ccc3[nH]c(-c4n[nH]c5ccccc45)cc3n2)cc1	27.1 µM	16.3 µM					13.3 µM			9.5 µM		3.03 µM			
CN(C(=O)c1ccc(Br)cc1)c1ccc2[nH]c(-c3n[nH]c4ccccc34)cc2n1	4.25 µM	3.46 µM					6.11 µM			1.78 µM		1.08 µM			
CN(C(=O)c1ccc(F)cc1)c1ccc2[nH]c(-c3n[nH]c4ccccc34)cc2n1	9.65 µM	9.15 µM					9.27 µM			7.22 µM		1.21 µM			
CN(C(=O)c1ccco1)c1ccc2[nH]c(-c3n[nH]c4ccccc34)cc2n1	15.5 µM	28.2 µM					30 µM			19.4 µM		4.54 µM			
CN(c1ccc2[nH]c(-c3n[nH]c4ccccc34)cc2n1)S(=O)(=O)c1ccc(Br)cc1	19.7 µM	11.5 µM					9.85 µM			7.15 µM		6.24 µM			
CC(=O)N(C)c1ccc2[nH]c(-c3n[nH]c4ccccc34)cc2n1	> 50 µM	23.4 µM					14.8 µM			10.3 µM		5.11 µM			
CN(c1ccc2[nH]c(-c3n[nH]c4ccccc34)cc2n1)S(=O)(=O)c1ccc(Cl)cc1	18.2 µM	12.7 µM					5.98 µM			8.35 µM		0.77 µM			
COc1ccc(OC)c(S(=O)(=O)N(C)c2ccc3[nH]c(-c4n[nH]c5ccccc45)cc3n2)c1	19.4 µM	4.28 µM					8.4 µM			4.38 µM		0.84 µM			
